For one assay, the system named is SNU-638. The assay can be described thus: Cytotoxicity against human SNU638 cells after 3 days by SRB assay. It is filed as functional, cell-based. To be noted: SNU-638, 72 h. For orientation: In SRB staining, fixed cells bind dye roughly in proportion to their protein.
The next assay deals with HCT-15. The assay can be described thus: Cytotoxicity against human HCT15 cells after 3 days by SRB assay. The assay is classed as functional, cell-based. As to conditions: HCT-15, 72 h.
The subject of another assay is HT-1080. Kind of assay: Cytotoxicity against human HT1080 cells after 3 days by SRB assay. The assay is classed as functional, cell-based. As to conditions: HT-1080, 72 h.
In assay [1] the target is DNA topoisomerase 2-alpha (Homo sapiens, UniProt P11388). The assay can be described thus: Inhibition of human recombinant topoisomerase 2 by decatenation assay. A digest of the protocol: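 One unit of human recombinant topo II (the amount that fully decatenates 200 ng kDNA) with 200 ng kinetoplast DNA in 50 mM Tris-HCl pH 8, 120 mM KCl, 10 mM MgCl2, 0.5 mM ATP, 0.5 mM DTT, 30 µg/mL BSA. Drug stocks in DMSO. 10 min at 37 °C, stopped with sarkosyl loading dye. Decatenation read on 1% agarose gel in TBE.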
Sequence of DNA topoisomerase 2-alpha (P11388 whole entry): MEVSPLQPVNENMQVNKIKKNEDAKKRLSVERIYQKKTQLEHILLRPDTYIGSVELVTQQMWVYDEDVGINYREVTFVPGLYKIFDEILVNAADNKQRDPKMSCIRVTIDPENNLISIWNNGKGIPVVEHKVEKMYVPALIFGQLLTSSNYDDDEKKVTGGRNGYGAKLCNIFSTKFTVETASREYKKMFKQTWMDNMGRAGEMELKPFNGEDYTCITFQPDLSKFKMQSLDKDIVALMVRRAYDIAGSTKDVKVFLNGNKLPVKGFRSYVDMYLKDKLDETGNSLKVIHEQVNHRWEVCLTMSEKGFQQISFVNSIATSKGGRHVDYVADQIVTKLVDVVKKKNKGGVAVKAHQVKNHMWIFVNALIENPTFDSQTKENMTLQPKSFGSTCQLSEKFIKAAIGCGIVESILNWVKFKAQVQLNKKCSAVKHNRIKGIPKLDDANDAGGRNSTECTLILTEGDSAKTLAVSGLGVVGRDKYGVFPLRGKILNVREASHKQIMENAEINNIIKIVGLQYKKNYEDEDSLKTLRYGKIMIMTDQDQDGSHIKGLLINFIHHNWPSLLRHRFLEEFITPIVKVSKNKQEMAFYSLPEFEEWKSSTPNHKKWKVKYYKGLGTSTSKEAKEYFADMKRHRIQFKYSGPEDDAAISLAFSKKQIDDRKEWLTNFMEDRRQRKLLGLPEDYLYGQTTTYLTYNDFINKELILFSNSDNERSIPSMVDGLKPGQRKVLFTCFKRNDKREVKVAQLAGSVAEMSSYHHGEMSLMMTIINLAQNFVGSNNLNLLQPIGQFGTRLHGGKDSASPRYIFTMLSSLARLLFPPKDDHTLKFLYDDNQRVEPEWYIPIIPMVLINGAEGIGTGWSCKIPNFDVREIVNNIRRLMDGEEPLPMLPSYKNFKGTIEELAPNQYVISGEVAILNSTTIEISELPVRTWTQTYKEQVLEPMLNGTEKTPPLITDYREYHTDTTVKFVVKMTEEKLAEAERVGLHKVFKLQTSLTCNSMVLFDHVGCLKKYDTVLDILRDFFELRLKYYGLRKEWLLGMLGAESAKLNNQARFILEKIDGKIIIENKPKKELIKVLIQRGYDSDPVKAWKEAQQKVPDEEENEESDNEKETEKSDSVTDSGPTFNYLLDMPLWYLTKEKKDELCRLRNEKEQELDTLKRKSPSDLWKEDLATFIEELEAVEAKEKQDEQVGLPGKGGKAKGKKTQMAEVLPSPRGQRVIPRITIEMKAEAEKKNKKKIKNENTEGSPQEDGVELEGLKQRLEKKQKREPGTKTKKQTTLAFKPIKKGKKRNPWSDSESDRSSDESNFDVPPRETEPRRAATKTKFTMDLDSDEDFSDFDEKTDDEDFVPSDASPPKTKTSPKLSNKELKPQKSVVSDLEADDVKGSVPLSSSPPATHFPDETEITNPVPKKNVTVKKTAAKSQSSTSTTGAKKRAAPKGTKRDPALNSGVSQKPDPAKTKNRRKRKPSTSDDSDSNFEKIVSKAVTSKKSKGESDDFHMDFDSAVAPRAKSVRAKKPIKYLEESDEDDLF

The subject of the next assay is A549. The assay can be described thus: Cytotoxicity against human A549 cells after 3 days by SRB assay. The assay is classed as functional, cell-based. To be noted: A549, 72 h.
The next assay has as its system SK-OV-3. Kind of assay: Cytotoxicity against human SKOV3 cells after 3 days by SRB assay. The assay is classed as functional, cell-based. To be noted: SK-OV-3, 72 h.
The subject of another assay is XF498. The assay can be described thus: Cytotoxicity against human XF498 cells after 3 days by SRB assay. It is filed as functional, cell-based. To be noted: XF498, 72 h.
A further assay has as its system HL-60. Kind of assay: Cytotoxicity against human HL60 cells after 3 days by SRB assay. The assay is classed as functional, cell-based. As to conditions: HL-60, 72 h.
The test system of the next assay is SK-MEL-2. The assay can be described thus: Cytotoxicity against human SK-MEL-2 cells after 3 days by SRB assay. The assay is classed as functional, cell-based. To be noted: SK-MEL-2, 72 h.

For `CCCn1nnc2c1C(=O)c1cnncc1C2=O`, the IC50 – broadly, the concentration that gives 50% inhibition – was 212 nM in the assay on SNU-638; 176 nM with HCT-15; 75 nM with HT-1080; 49000 nM in assay [1]; 26 nM in the assay with A549; 14 nM in the assay with SK-OV-3. In addition, the values for the IC50 in the assay on XF498, in the assay with HL-60 and in the assay with SK-MEL-2 were 85 nM, 83 nM and 20 nM, respectively.

Take `CCn1nc2c(n1)C(=O)c1cnncc1C2=O`: the IC50 in the assay with SNU-638 turned out to be 46 nM; in the assay on HCT-15, 18 nM; with HT-1080, 204 nM; in assay [1], 61500 nM; in the assay on A549 it was 18 nM; with SK-OV-3, 3 nM. Besides, the results for the IC50 in the assay on XF498, with HL-60 and with SK-MEL-2 were 17 nM, 90 nM and 4 nM, respectively.

For `Cn1nnc2c1C(=O)c1cnncc1C2=O`, the IC50 in the assay on SNU-638 was found to be 241 nM; in the assay with HCT-15 it was 103 nM; in the assay on HT-1080, 73 nM; in assay [1], 39000 nM; with A549 it was 4 nM; in the assay with SK-OV-3, 3 nM. For the same compound, the IC50 was determined as 35 nM with XF498, 82 nM with HL-60 and 8 nM with SK-MEL-2.

`CC(C)n1nc2c(n1)C(=O)c1cnncc1C2=O`: the IC50 is 11 nM in the assay on SNU-638; 14 nM in the assay on HCT-15; 55 nM in the assay with HT-1080; 54500 nM in assay [1]; 9 nM with A549; 31 nM in the assay with SK-OV-3. Moreover, the IC50 came to 14 nM in the assay on XF498, 18 nM in the assay on HL-60 and 7 nM in the assay with SK-MEL-2.

On to `O=C1c2cnncc2C(=O)c2[nH]nnc21`, for which the concentration for half-maximal inhibition (IC50) is more than 5000 nM with SNU-638; more than 10000 nM in the assay on HCT-15; more than 5000 nM in the assay with HT-1080; 52800 nM in assay [1]; 9020 nM in the assay with A549; 7640 nM with SK-OV-3. The IC50 is more than 10000 nM in the assay on XF498, more than 5000 nM in the assay on HL-60 and more than 10000 nM in the assay on SK-MEL-2.

Consider `CCCCn1nnc2c1C(=O)c1cnncc1C2=O`, for which the IC50 in the assay on SNU-638 was 155 nM; in the assay with HCT-15, 177 nM; in the assay on HT-1080 it was 99 nM; in assay [1], 43200 nM; in the assay on A549, 81 nM; in the assay with SK-OV-3, 21 nM. Besides, the IC50 was found to be 181 nM with XF498, 89 nM with HL-60 and 23 nM with SK-MEL-2.

Regarding `CCCn1nc2c(n1)C(=O)c1cnncc1C2=O`, the IC50 with SNU-638 stood at 43 nM; in the assay with HCT-15 it was 18 nM; in the assay with HT-1080 it was 33 nM; in [1] it was 44400 nM; in the assay with A549, 19 nM; with SK-OV-3, 9 nM. Besides, the results for the IC50 in the assay on XF498, in the assay with HL-60 and in the assay on SK-MEL-2 were 18 nM, 157 nM and 9 nM, respectively.

For the compound `Cn1nc2c(n1)C(=O)c1cnncc1C2=O`, the IC50 is 54 nM in the assay with SNU-638; 20 nM with HCT-15; 7.8 nM in the assay on HT-1080; 55600 nM in assay [1]; 2 nM with A549; 0.4 nM with SK-OV-3. The results for the IC50 with XF498, with HL-60 and in the assay on SK-MEL-2 were 4 nM, 124 nM and 2 nM, respectively.

Take `CCCCn1nc2c(n1)C(=O)c1cnncc1C2=O`: the IC50 was 50 nM in the assay with SNU-638; 18 nM with HCT-15; 30 nM in the assay with HT-1080; 64800 nM in assay [1]; 18 nM in the assay on A549; 17 nM in the assay on SK-OV-3. Further, the IC50 stood at 19 nM with XF498, 151 nM with HL-60 and 15 nM in the assay on SK-MEL-2.

Regarding `CC(C)n1nnc2c1C(=O)c1cnncc1C2=O`, the concentration for half-maximal inhibition (IC50) was 57 nM in the assay on SNU-638; 33 nM in the assay with HCT-15; 114 nM in the assay with HT-1080; 33300 nM in assay [1]; 32 nM in the assay with A549; 49 nM in the assay with SK-OV-3. In addition, the IC50 came to 49 nM in the assay with XF498, 50 nM in the assay on HL-60 and 16 nM in the assay on SK-MEL-2.

For the compound `COc1ccc(Cn2nnc3c2C(=O)c2cnncc2C3=O)cc1`, the IC50 in the assay on SNU-638 was determined as 257 nM; in the assay with HCT-15, 59 nM; with HT-1080 it was 330 nM; in [1], 28600 nM; with A549, 54 nM; in the assay with SK-OV-3, 12 nM. The IC50 with XF498 is 118 nM; in the assay with HL-60, 130 nM; with SK-MEL-2 it was 41 nM.

Take `COc1cccc2c1C(=O)c1c(O)c3c(c(O)c1C2=O)C[C@@](O)(C(=O)CO)C[C@@H]3O[C@H]1C[C@H](N)[C@H](O)[C@H](C)O1` [DOXORUBICIN]: the IC50 in the assay with SNU-638 amounted to 52 nM; in the assay with HCT-15, 251 nM; with HT-1080, 22 nM; in the assay with SK-OV-3 it was 41 nM; in the assay with XF498, 44 nM; in the assay on HL-60 it was 44 nM. Also, inhibition in the assay on SK-MEL-2 was half-maximal at 19 nM (IC50).

With `CC(C)Cn1nc2c(n1)C(=O)c1cnncc1C2=O`, the IC50 in the assay with SNU-638 was 14 nM; with HCT-15, 29 nM; with HT-1080, 85 nM; in assay [1], 19400 nM; in the assay on A549, 19 nM; in the assay on SK-OV-3 it was 43 nM. Moreover, the IC50 in the assay with XF498 stood at 19 nM; with HL-60 it was 38 nM; in the assay on SK-MEL-2, 15 nM.

As for `CCn1nnc2c1C(=O)c1cnncc1C2=O`, the IC50 was 126 nM in the assay with SNU-638; 39 nM with HCT-15; 68 nM in the assay on HT-1080; 55600 nM in [1]; 6 nM in the assay on A549; 3 nM in the assay with SK-OV-3. For the same compound, the IC50 in the assay on XF498 worked out at 34 nM; in the assay with HL-60 it was 56 nM; with SK-MEL-2, 8 nM.

With `CC(C)Cn1nnc2c1C(=O)c1cnncc1C2=O`, the IC50 turned out to be 69 nM in the assay with SNU-638; 110 nM in the assay on HCT-15; 77 nM in the assay on HT-1080; 29800 nM in [1]; 110 nM in the assay on A549; 190 nM in the assay on SK-OV-3. Besides, the figures for the IC50 with XF498, in the assay with HL-60 and with SK-MEL-2 were 140 nM, 75 nM and 66 nM, respectively.

`COc1cc([C@@H]2c3cc4c(cc3[C@@H](O[C@@H]3O[C@@H]5CO[C@@H](C)O[C@H]5[C@H](O)[C@H]3O)[C@H]3COC(=O)[C@H]23)OCO4)cc(OC)c1O` [ETOPOSIDE]: the concentration for half-maximal inhibition (IC50) was found to be 230 nM in the assay on SNU-638; 2800 nM in the assay on HCT-15; 250 nM in the assay on HT-1080; 1160 nM in the assay with A549; 4280 nM in the assay with SK-OV-3; 3480 nM with XF498. Also, the IC50 in the assay with HL-60 turned out to be 370 nM; with SK-MEL-2, 5720 nM.

For the origin of these results see ChEMBL document CHEMBL1144716, “Synthesis of 1-/2-substituted-[1,2,3]triazolo[4,5-g]phthalazine-4,9-diones and evaluation of their cytotoxicity and topoisomerase II inhibition” (Bioorg Med Chem, 2008).
